Test results taken from ChEMBL document CHEMBL1629506, “Design, synthesis and structure-activity relationship study of novel pyrazole-based heterocycles as potential antitumor agents” (Eur J Med Chem, 2010).

Legend:
[1] = test system: OVCAR-4; assay: Growth inhibition of human OVCAR4 cells after 48 hrs by sulforhodamine B assay; format: functional; conditions: OVCAR-4, 48 h
How it was run: (§1)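 Cells were plated at 5000–40,000 cells/well, depending on doubling time, and preincubated 24 h at 37 °C in 5% CO2. Time-zero plates were TCA-fixed at drug addition. Compounds were dissolved in DMSO and tested at five concentrations (10-fold or ½-log dilutions) for 48 h. Cells were fixed with cold TCA, stained with 0.4% sulforhodamine B and read at 515 nm. GI50 was taken as the concentration giving 50% growth.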

[2] = test system: MDA-MB-231; assay: Growth inhibition of human MDA-MB-231cells after 48 hrs by sulforhodamine B assay; format: functional; conditions: MDA-MB-231, 48 h; how it was run: as §1
[3] = Acute toxicity in mouse after 24 hrs; format: organism-based; conditions: in vivo
How it was run: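 Adult mice of both sexes, acclimatized 1 week (12 h light/dark, 21–23 °C), fasted 12 h before dosing. 30 mice in 6 groups of 5 each got a single oral gavage dose, at different dose levels, of a fine-powder aqueous suspension. LD50 was determined, with values as group means of five mice.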

[4] = test system: T47D; assay: Growth inhibition of human T47D cells after 48 hrs by sulforhodamine B assay; format: functional; how it was run: as §1
[5] = test system: IGROV-1; assay: Growth inhibition of human IGROV1 cells after 48 hrs by sulforhodamine B assay; format: functional; conditions: IGROV-1, 48 h; how it was run: as §1
[6] = test system: BT-549; assay: Growth inhibition of human BT549 cells after 48 hrs by sulforhodamine B assay; format: functional; conditions: BT-549, 48 h; how it was run: as §1
[7] = test system: SK-OV-3; assay: Growth inhibition of human SKOV3 cells after 48 hrs by sulforhodamine B assay; format: functional; conditions: SK-OV-3, 48 h; how it was run: as §1
[8] = test system: Rattus norvegicus; assay: Antiestrogenic activity in Sprague-Dawley rat assessed as reduction in estradiol induced uterine weight 0.06 ug, po after 8 days relative to letrozole; format: functional
How it was run: (§2)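 Immature ovariectomized female Sprague-Dawley rats (~55 g), groups of 12. Estradiol 0.03–0.05 given s.c. daily for 7 days, with test compound or letrozole reference at various doses up to 0.06 per animal, given orally in 0.5% carboxymethylcellulose. Controls received estradiol alone. Uterine weights were taken on day 8 and group means expressed as % reduction versus estradiol-only controls. Potency was taken relative to letrozole.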

[9] = test system: MDA-N; assay: Growth inhibition of human MDA-N cells after 48 hrs by sulforhodamine B assay; format: functional; how it was run: as §1
[10] = test system: MDA-MB-435; assay: Growth inhibition of human MDA-MB-435 cells after 48 hrs by sulforhodamine B assay; format: functional; conditions: MDA-MB-435, 48 h; how it was run: as §1
[11] = Growth inhibition of human Hs 578T cells after 48 hrs by sulforhodamine B assay; format: functional; how it was run: as §1
[12] = test system: OVCAR-3; assay: Growth inhibition of human OVCAR3 cells after 48 hrs by sulforhodamine B assay; format: functional; conditions: OVCAR-3, 48 h; how it was run: as §1
[13] = test system: NCI/ADR-RES; assay: Growth inhibition of human NCI/ADR-RES cells after 48 hrs by sulforhodamine B assay; format: functional; how it was run: as §1
[14] = test system: MCF7; assay: Growth inhibition of human MCF7 cells after 48 hrs by sulforhodamine B assay; format: functional; conditions: MCF7, 48 h; how it was run: as §1
[15] = test system: Rattus norvegicus; assay: Antiestrogenic activity in Sprague-Dawley rat assessed as reduction in estradiol induced uterine weight upto 0.06 ug, po after 8 days; format: functional; parameters: scale not given: the % may be the effect or the level left; how it was run: as §2
[16] = test system: OVCAR-5; assay: Growth inhibition of human OVCAR5 cells after 48 hrs by sulforhodamine B assay; format: functional; conditions: OVCAR-5, 48 h; how it was run: as §1
[17] = test system: OVCAR-8; assay: Growth inhibition of human OVCAR8 cells after 48 hrs by sulforhodamine B assay; format: functional; conditions: OVCAR-8, 48 h; how it was run: as §1

Structure (SMILES) | GI50 [1] [µM] | GI50 [2] [µM] | LD50 at 24 h [3] [mg/kg] | GI50 [4] [µM] | GI50 [5] [µM] | GI50 [6] [µM] | GI50 [7] [µM] | potency ratio vs letrozole [8] | GI50 [9] [µM] | GI50 [10] [µM] | GI50 [11] [µM] | GI50 [12] [µM] | GI50 [13] [µM] | GI50 [14] [µM] | Activity [15] [%] | GI50 [16] [µM] | GI50 [17] [µM]
N#Cc1c(C(=O)c2cn(-c3ccc(Cl)cc3)nc2C(=O)Nc2ccccc2)nn(-c2ccccc2)c1-c1ccccc1 | 28.4 | > 100 | 101 | 33 | 99.5 | 11.8 | 9.42 | 1.61 | > 100 | 2.03 | 8.84 | 23.8 | > 100 | > 100 | 34.87 | > 100 | > 100
CCOC(=O)c1nn(-c2ccccc2)cc1C(=O)c1nn(-c2ccccc2)c(-c2ccccc2)c1C#N | > 100 |  | 122 | > 100 | > 100 | 31.8 |  | 1.1 | 38.4 | > 100 |  |  | > 100 | 5.49 | 23.98 |  | > 100
N#Cc1c(-c2nnc(O)c3nn(-c4ccc(Cl)cc4)cc23)nn(-c2ccccc2)c1-c1ccccc1 | 4.38 | > 100 | 322 | > 100 | 91.3 | > 100 | 30.8 | 1.09 | > 100 | > 100 | > 100 | 33.4 | > 100 | > 100 | 23.76 | 32.8 | 3.23
N#Cc1c(-c2nnc(-c3ccccc3)c3nn(-c4ccc(Cl)cc4)cc23)nn(-c2ccccc2)c1-c1ccccc1 | 5.49 | 6.42 |  | 38 | 93.4 | 38.8 | > 100 |  | 63.8 | 23.8 | 16.8 | > 100 | 2.28 | 43.8 |  | 8.94 | 9.23
CC(=O)c1nn(-c2ccccc2)cc1C(=O)c1nn(-c2ccccc2)c(-c2ccccc2)c1C#N | 69.8 | > 100 | 324 | 36.8 | 96.8 | > 100 | 39.8 | 1.49 | 0.077 | > 100 | 6.46 | 66.8 | > 100 | 25.7 | 32.45 | 34.8 | 62.8
Cc1ccc(-n2cc(C(=O)c3nn(-c4ccccc4)c(-c4ccccc4)c3C#N)c(C(=O)Nc3ccccc3)n2)cc1 | 7.56 | 6.27 | 122 | 30.8 | 16.6 | > 100 | 9.42 | 1.6 | 5.49 | 2.23 | 63.2 | 7.66 | 2.48 | 34.4 | 34.65 | 9.72 | 9.52
N#Cc1c(-c2nnc(-c3nn(-c4ccccc4)c(-c4ccccc4)c3C#N)c3nn(-c4ccc(Cl)cc4)cc23)nn(-c2ccccc2)c1-c1ccccc1 | 43.8 | 7.9 | 112 | 16 | 98 | 1.02 | 36.8 | 2 | 2.26 | 9.2 | 9.72 | 95.8 | 7.46 | 9.42 | 43.41 | > 100 | 61.8
N#Cc1c(-c2nnc(-c3ccccc3)c3cn(-c4ccccc4)nc23)nn(-c2ccccc2)c1-c1ccccc1 | 63 | 8.84 |  | 21.8 | 94.8 | 21.8 | 32.8 |  | 31.2 | 31.8 | 31.8 | 93.8 | > 100 | 9.53 | 32.59 | > 100 | 68
